MIC data for eight compounds are collected here from ChEMBL document CHEMBL1817591, “Novel benzofuroxan derivatives against multidrug-resistant Staphylococcus aureus strains: design using Topliss' decision tree, synthesis and biological assay” (2011).

Experiment [1] relates to Staphylococcus aureus. The experiment in a line: Antibacterial activity against multidrug-resistant Staphylococcus aureus 3SP/R33 after 18 hrs by serial broth microdilution method. Format: functional. Conditions: 3SP/R33, 18 h. The method, boiled down:
(§1)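 Two-stage broth microdilution MIC in Tryptic Soy Broth, run in triplicate. Phase I used two-fold serial dilutions from DMSO/TSB 1:10 v/v stocks, with ampicillin and vancomycin as controls. The inoculum was 0.5 McFarland, diluted in saline and TSB. […] Phase II diluted a stock at twice the Phase I MIC across 11 columns.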
(In general: Broth dilution looks for growth in wells or tubes with falling amounts of substance.)

Experiment [2] concerns Staphylococcus aureus. The experiment in a line: Antibacterial activity against vancomycin-intermediate Staphylococcus aureus VISA3 at 2 times MIC of multidrug-resistant Staphylococcus aureus 3SP/R33 after 18 hrs by serial broth microdilution method. The format is functional. Conditions: VISA3, 18 h. The method, boiled down: as §1

≈ marks a conversion by molar mass, not a printed value.

As usually defined, the MIC is the smallest concentration in the dilution series that meets the test's criterion for growth inhibition.

For `O=C(N/N=C/c1ccc2c(c1)no[n+]2[O-])c1ccc(C(F)(F)F)cc1`, the MIC in experiment [1] was determined as 10 µg/mL (≈ 28.6 µM); in experiment [2] it was 13.1 µg/mL.
The like results for `O=C(N/N=C/c1ccc2c(c1)no[n+]2[O-])c1ccc([N+](=O)[O-])c(C(F)(F)F)c1` were, in that order, 7.5 µg/mL (≈ 19 µM) and 11.4 µg/mL.
For `O=C(N/N=C/c1ccc2c(c1)no[n+]2[O-])c1ccc([N+](=O)[O-])cc1` the same measures were 15 µg/mL (≈ 45.8 µM) and 21.9 µg/mL.
The like results for `O=C(N/N=C/c1ccc2c(c1)no[n+]2[O-])c1ccccc1` were, in that order, 10 µg/mL (≈ 35.4 µM) and 16.2 µg/mL.
As to `O=C(N/N=C/c1ccc2c(c1)no[n+]2[O-])c1ccc(Br)cc1`, the MIC came to 10 µg/mL (≈ 27.7 µM) in experiment [1] and 18 µg/mL in experiment [2].
The like results for `O=C(N/N=C/c1ccc2c(c1)no[n+]2[O-])c1ccc(Cl)c(Cl)c1` were, in that order, 7.5 µg/mL (≈ 21.4 µM) and 11.8 µg/mL.
The like results for `O=C(N/N=C/c1ccc2c(c1)no[n+]2[O-])c1ccc(Cl)cc1Cl` were, in that order, 15 µg/mL (≈ 42.7 µM) and 17.7 µg/mL.
`O=C(N/N=C/c1ccc2c(c1)no[n+]2[O-])c1ccc(Cl)cc1`: the values for the minimum inhibitory concentration (MIC) in experiment [1] and in experiment [2] were 10 µg/mL (≈ 31.6 µM) and 15.3 µg/mL, respectively.
